Assay outcomes: PubChem, several laboratories
The full list was thinned out, with hits kept by preference.
Calb FLC: C. albicans growth inhibition with fluconazole, primary screen, CaCi-2 strain, Alamar Blue fluorescence; C. albicans CaCi-2 (fluconazole-resistant clinical isolate) + fluconazole, 48 h; growth inhibition, % (no concentration beside the values); 0.57% of 300,000 active; AID 1979, 2009;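 active means growth inhibition above about 58% in most replicates, limit read from the data, passing the limit was not always enough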;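 further: all wells also contain fluconazole at 8 µg/ml as a sub-toxic cotreatment; 0% = median of DMSO wells and 100% = median of geldanamycin control wells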
NLRP3 yeast inh: NALP3 inflammasome inhibitors in reconstituted yeast, primary screen, luminescence, uHTS | AID 2825, 2010 | inhibition, % at 10 µM | 0.39% of 330,000 active | Yeast reconstituted NLRP3/ASC/caspase-1, beta-gal luminescence, 24 h;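 active means inhibition of 50% or more; inactive means inhibition below 50%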;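 further: plate controls were induced DMSO wells for no effect and uninduced yeast grown without galactose for full effect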
Lmaj promast: Leishmania major promastigote growth inhibition, primary screen | inhibition, % at 10 µM | 9% of 200,000 active | Leishmania major promastigotes, resazurin fluorescence viability; in the data active means inhibition above about 50%;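 further: promastigotes grown with compound for 44 hours at 28 °C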
T cruzi repl: inhibitors of intracellular T. cruzi growth, primary screen, luminescence, NIH3T3 host cells | T. cruzi beta-gal in NIH3T3, 90 h | inhibition, % (test concentration not listed) | 1.4% of 300,000 active | AID 1885, 2009;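 active means mean inhibition across valid replicates above about 55%, limit read from the data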;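 further: signal also drops with host cell toxicity which is not excluded here; 0% = plate median of DMSO wells and 100% = zero luminescence signal; higher percent means less beta-gal luminescence so fewer parasites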
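Incubation – ≥90 h infection period, 3 h prior cell attachment · System – NIH/3T3 fibroblasts plus reporter T. cruzi · Doses – compound pinned at 50 nL/well, DMSO · Read-out basis – percent inhibition of parasite-derived β-gal signal · Signal – luminescent β-galactosidase signal after 60 min lysis · Also added – 5000 T. cruzi trypomastigotes/well · Medium – Low-serum DMEM with 2% FBS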
NALP1 inh: NALP1 inflammasome inhibitors in reconstituted yeast, colorimetric, S. cerevisiae, triplicate retest | S. cerevisiae NALP1/ASC/caspase-1 growth, X-gal OD620, 72 h | inhibition, % at 10 µM | 0.61% of 280,000 active | AID 2071, 2009; in the data active means inhibition mostly above about 24%, no sharp cut-off; inactive means mostly below about 32%
PolyA inh: polyadenylation inhibitors in yeast reporter cells, primary screen, luminescence, S. cerevisiae. S. cerevisiae SKY197-pL101 polyadenylation reporter, beta-gal luminescence; efflux-impaired pdr1/pdr3 knockout yeast; score 100 = 6 SD above DMSO. activity score, % at 12 µM. 0.02% of 300,000 active;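 active means lowest replicate activity score at least 50, where 100 means six control SD above control mean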;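 further: yeast exposed to compound for 9 h at 30 °C; higher score means more reporter readthrough which indicates perturbed polyadenylation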
* = called active by the depositor; nt = no result shown.

SMILES | Calb FLC | NLRP3 yeast inh | Lmaj promast | T cruzi repl | NALP1 inh | PolyA inh
COc1ccc(Nc2nc(-c3cccc([N+](=O)[O-])c3)nc3ccccc23)cc1 | -4.6 | 5.0 | 26.2 | 64.9* | 25.9 | -3.1
Cc1ccc(N=CC=C2OC(C)(C)C(C)(C)O2)c(C)c1 | 0.4 | 10.6 | 8.8 | 14.4 | 19.1 | 5.3
CCOc1ccc(CCNC(=O)c2ccc(CNS(=O)(=O)c3ccccc3)cc2)cc1OCC | -9.1 | 11.3 | 52.7* | 7.3 | 23.7 | 13.9
C/C(=N\OCC(=O)OCC(=O)NCc1ccccc1)c1ccc2c(c1)OCO2 | 2.4 | 10.1 | nt | -13.3 | nt | 3.1
COc1ccccc1CCNC(=O)c1cc(-c2ccncc2)nc2ccc(Br)cc12 | -5.2 | nt | 13.2 | 89.0* | -32.9 | -0.7
O=C1c2ccccc2NC(c2ccc(O)cc2)N1/N=C/c1ccc(O)cc1 (configuration not stated) | 0.0 | -11.2 | 67.4* | -11.9 | 5.4 | -0.7
CSc1cccc(NC(=O)c2cc(S(=O)(=O)N3CCc4ccccc43)cn2C)c1 | 5.1 | 4.6 | nt | 15.5 | 18.0 | -21.3
Cc1cc(N=Nc2ccccc2C(=O)O)c(C)c(C)c1O | 6.6 | 28.8 | nt | 9.2 | 22.1 | -2.4
CN(C)c1ccc(NC(=O)CN2CCC(O)(c3ccccc3)CC2)cc1 | -0.2 | -3.8 | -3.6 | 17.5 | 28.7* | 4.5
CCOC(=O)/C=C1\SCC(=O)N1CC(=O)NCc1cccc(Cl)c1 | -5.0 | -1.2 | -2.9 | 5.1 | 34.1 | 3.1
COc1cc(CNCCc2ccc(S(N)(=O)=O)cc2)ccc1OCC(=O)NC1CCCCC1 | -5.0 | 9.8 | -2.7 | 27.0 | 15.3 | 9.8
O=C(NCc1ccco1)c1ccc(N2CCOCC2)c([N+](=O)[O-])c1 | 19.1 | 12.5 | -4.2 | 1.3 | 4.1 | 14.5
COc1cccc(CNC(=O)c2ccc(Cl)c(NC3=NC4CS(=O)(=O)CC4S3)c2)c1 (configuration not stated) | -1.2 | -0.9 | nt | 18.8 | -10.1 | 0.6
Cc1onc(-c2ccccc2)c1C(=O)NC(=S)NNC(=O)c1ccc(O)cc1O | -3.0 | 5.9 | 91.9* | -31.0 | 22.9 | -13.0
CCc1ccc(S(=O)(=O)NCCc2cn3cccc(C)c3n2)s1 | nt | 8.9 | 1.2 | 0.9 | 15.0 | nt
COc1ccc(NC(=S)N(CCCN2CCOCC2)C(C)c2cc3ccccc3o2)cc1 (configuration not stated) | -3.1 | 10.1 | 71.7* | -1.6 | -7.4 | -15.2
Cc1nn(Cc2ccc(C(=O)Nc3ccc(C(=O)OC(C)C)cc3)o2)c(C)c1Cl | 13.8 | 8.5 | 34.8 | 55.5* | 7.5 | -5.3
Cc1ccc(NC(=O)CN2C(=O)CCS(=O)(=O)c3ccccc32)cc1Cl | -5.2 | 7.2 | nt | 0.7 | 16.3 | 1.9
CC1CCCN(S(=O)(=O)c2ccc(NC(=O)C3CC(=O)N(C(C)(C)C)C3)cc2)C1 (configuration not stated) | -4.3 | 10.9 | nt | -10.8 | nt | 0.5
Cc1noc(C)c1COc1cccc(C(=O)Nc2ccc(OCc3ccccc3)cc2)c1 | 0.3 | 29.1 | 53.1* | 20.2 | 11.3 | -13.6
CC(=O)c1c(COC(=O)c2ccc(Cl)cc2)nc2ccccc2[n+]1[O-] | 0.0 | 18.1 | nt | -2.7 | 24.0 | 90.1*
Cc1cccc(C(=O)Nc2ccc(C(=O)/C=C/c3cccnc3)cc2)c1 | 9.7 | nt | 100.5* | 34.9 | 34.6 | -4.7
O=C1C(=O)N(c2nccs2)C(c2ccccc2F)/C1=C(\O)c1ccc2c(c1)OCCO2 (configuration not stated) | -1.6 | 3.7 | nt | -27.2 | 16.9 | 4.8
CC(C)CCN(C(=O)c1cn2ccccc2n1)c1c(N)n(Cc2ccccc2)c(=O)[nH]c1=O | nt | 24.0 | nt | nt | nt | nt
CN(C)S(=O)(=O)c1cccc(NC(=S)N/N=C/c2ccc(O)c(O)c2O)c1 | 76.7* | nt | nt | 29.3 | -15.9 | -15.9
SMILES | Calb FLC | NLRP3 yeast inh | Lmaj promast | T cruzi repl | NALP1 inh | PolyA inh
Cc1ccc(CNC(=O)CSc2nc3ccsc3c(=O)n2Cc2ccc(C(=O)O)cc2)cc1 | 23.0 | 6.2 | 6.8 | -3.7 | -20.1 | 2.1
CC(C)OCCCN1CN(S(=O)(=O)c2cccs2)c2nc3ccccc3nc21 | 15.2 | 9.3 | nt | -8.2 | nt | -3.7
Cc1ccc(C)n1-c1ccc(C(=O)Nc2ccccc2F)cc1 | -5.5 | 8.3 | 4.2 | 6.2 | 10.2 | 4.1
COc1ccc(-c2[nH]c(-c3cccc(OC)c3)nc2SCC(=O)NC2CCCC2)cc1 | -0.7 | 5.5 | 58.5* | 0.9 | 34.3 | 0.5
Cc1ccc(CN(C(=O)c2cc(=O)c3cc(C)cc(C)c3o2)C2CCS(=O)(=O)C2)cc1 (configuration not stated) | 10.2 | -6.7 | nt | -4.8 | -11.4 | 13.5
CCOc1ccccc1C(=O)N1CCN(C(c2ccccc2)c2ccccc2)CC1 | 12.2 | -9.0 | 95.3* | 29.7 | -3.0 | 26.8
CCN1C(=O)c2cccc3c(S(=O)(=O)NCCCN4CCOCC4)ccc1c23 | -9.4 | -3.6 | 78.0* | 3.9 | -0.1 | 3.6
CC(C)CC(c1nnnn1Cc1cccs1)N1CCN(c2nc3ccccc3s2)CC1 (configuration not stated) | 5.9 | -3.0 | 97.8* | 34.6 | 20.0 | -48.7
CCn1c(=O)c(C(=O)NCc2cccnc2)c(O)c2ccccc21 | 94.2* | 6.2 | -5.2 | 7.4 | 22.3 | 10.6
CCn1c2ccccc2c2cc(CN3CCN(S(=O)(=O)CC)CC3)ccc21 | -0.3 | 26.7 | 27.9 | 21.0 | 25.8 | 4.3
C=C1CC[C@H](O)C/C1=C/C=C1\CCC[C@]2(C)[C@@H]([C@H](C)/C=C/[C@H](C)C(C)C)CC[C@@H]12 | nt | 15.3 | nt | nt | nt | nt
COc1cc(/C=N/NC(=O)COc2cc(C)cc(C)c2)ccc1OS(=O)(=O)c1ccc(C)cc1 | 2.9 | 13.2 | -1.9 | 1.9 | 27.9 | 21.5
COc1cc(NC(=O)CSc2nc3[nH]c(=O)cc(O)c3s2)cc(OC)c1OC | nt | -13.4 | nt | nt | nt | nt
O=C(CS(=O)CC(=O)N(c1ccccc1)C(C(=O)NC1CCCCC1)c1ccco1)Nc1ccc(F)cc1 (configuration not stated) | 36.1 | 1.5 | 18.6 | -7.8 | 28.5 | 2.3
COc1cccc(NC(=O)CNC(=O)c2ccccc2)c1 | -5.5 | 14.2 | -0.9 | -7.5 | 10.9 | 9.5
Cc1ccc(S(=O)(=O)N2CCN(C(=O)c3cc(S(=O)(=O)N(C)C)ccc3N3CCCC3)CC2)cc1 | 1.6 | 7.7 | nt | 36.5 | nt | 13.5
